Results taken from ChEMBL document CHEMBL5390324, “Synthesis of 9-Cinnamyl-9H-purine Derivatives as Novel TLR4/MyD88/NF-κB Pathway Inhibitors for Anti-inflammatory Effects” (ACS Med Chem Lett, 2023).
pIC50: −log10 of the molar value. Activity calls are given as the source filed them. The rule behind the calls is not given here.

Assays:
RAW264.7 [1] = assay: Antiinflammatory activity in mouse RAW264.7 cells assessed as inhibition of LPS-stimulated nitric oxide production at 20 uM preincubated for 2 hrs followed by LPS stimulation for 24 hrs by Griess reagent based assay relative to control; assay type: functional; details: time 26 hrs
How it was run: (§1)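 RAW264.7 cells pretreated 2 h with compound, then LPS (500 ng/mL) 24 h. Nitrite in culture supernatant measured with Griess reagent (1% sulfanilamide in 5% H3PO4, 0.1% N-(1-naphthyl)ethylenediamine dihydrochloride). Inhibition % as mean ± SEM of triplicates; negative values denote enhancement of NO.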

RAW264.7 [2] = assay: Antiinflammatory activity in mouse RAW264.7 cells assessed as inhibition of LPS-stimulated nitric oxide production at 10 uM preincubated for 2 hrs followed by LPS stimulation for 24 hrs by Griess reagent based assay relative to control; assay type: functional; details: time 26 hrs; how it was run: as §1
RAW264.7 [3] = assay: Antiinflammatory activity in mouse RAW264.7 cells assessed as inhibition of LPS-stimulated nitric oxide production preincubated for 2 hrs followed by LPS stimulation for 24 hrs by Griess reagent based assay; assay type: functional, cell-based; details: for inhibition: time 26.0 hrs; how it was run: as §1
RAW264.7 [4] = assay: Antiinflammatory activity in mouse RAW264.7 cells assessed as inhibition of nitric oxide production incubated for 2 hrs by Griess reagent based assay; assay type: functional, cell-based; how it was run: as §1
RAW264.7 [5] = assay: Cytotoxicity against mouse RAW264.7 cells at 3 to 30 uM by MTS assay; assay type: toxicity, cell-based; details: raw264.7, 30 µM, dose 3-30 µM
How it was run: (§2)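 MTS viability assay in RAW264.7 and 293T cells at 3, 10 and 30 μM.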

HEK-293T [6] = assay: Cytotoxicity against HEK293T cells at 3 to 30 uM by MTS assay; assay type: toxicity, cell-based; details: human, dose 3-30 µM; how it was run: as §2
RAW264.7 [7] = assay: Antiinflammatory activity in LPS-stimulated mouse RAW264.7 cells assessed as inhibition in IL-6 level at 3 to 30 uM preincubated for 2 hrs followed by LPS stimulation for 24 hrs by ELISA; assay type: functional, cell-based; details: dose 3-30 µM, time 26.0 hrs
How it was run: (§3)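 RAW264.7 macrophages pretreated 2 h with compound, or Bay11-7082 as positive control, then LPS (500 ng/mL) for 24 h. IL-6, IL-1β and TNF-α in supernatants quantified by ELISA. Mean ± SEM.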

RAW264.7 [8] = assay: Antiinflammatory activity in LPS-stimulated mouse RAW264.7 cells assessed as inhibition in IL-1beta level at 3 to 30 uM preincubated for 2 hrs followed by LPS stimulation for 24 hrs by ELISA; assay type: functional, cell-based; details: dose 3-30 µM, time 26.0 hrs; how it was run: as §3
RAW264.7 [9] = assay: Antiinflammatory activity in LPS-stimulated mouse RAW264.7 cells assessed as inhibition in TNF-alpha level at 3 to 30 uM preincubated for 2 hrs followed by LPS stimulation for 24 hrs by ELISA; assay type: functional, cell-based; details: dose 3-30 µM, time 26.0 hrs; how it was run: as §3
RAW264.7 [10] = assay: Antiinflammatory activity in LPS-stimulated mouse RAW264.7 cells assessed as reduction in iNOS level at 10 to 30 uM preincubated for 2 hrs followed by LPS stimulation for 20 hrs by Western blot analysis; assay type: functional, cell-based; details: dose 10-30 µM, time 22.0 hrs
How it was run: (§4)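 RAW264.7 cells pretreated 2 h with compound, then LPS (200 ng/mL) for 20 h. iNOS and COX-2 protein assessed by Western blot.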

RAW264.7 [11] = assay: Antiinflammatory activity in LPS-stimulated mouse RAW264.7 cells assessed as reduction in COX-2 level at 10 to 30 uM preincubated for 2 hrs followed by LPS stimulation for 20 hrs by Western blot analysis; assay type: functional, cell-based; details: dose 10-30 µM, time 22.0 hrs; how it was run: as §4
HEK-293T [12] = assay: Antiinflammatory activity in HEK293T cells transfected with NF-kappaB (unknown origin) assessed as inhibition in NF-kB transcription at 3 to 30 uM preincubated for 2 hrs followed by PMA stimulation for 24 hrs by SEAP reporter gene based Quanti-blue assay; assay type: functional, cell-based; details: Homo sapiens, dose 3-30 µM, time 26.0 hrs
How it was run: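 293T cells on poly-D-lysine-coated wells transfected overnight with pNF-κB-SEAP. Treated with compound for 2 h, then PMA (50 ng/mL) for 24 h. Bay 11-7082 (20 μM) served as NF-κB inhibitor control. SEAP activity read with QUANTI-Blue. Mean ± SEM.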

RAW264.7 [13] = assay: Antiinflammatory activity in mouse RAW264.7 cells assessed as inhibition of NF-kappaB translocation from cytosol to nucleus at 30 uM preincubated for 2 hrs followed by LPS stimulation for 2 hrs by immunofluorescence staining analysis; assay type: functional, cell-based; details: time 4.0 hrs
How it was run: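 RAW264.7 cells in glass chamber wells overnight, treated 2 h with compound (30 μM) or Bay (20 μM), then LPS for 2 h. Immunostained for NF-κB p65 with Alexa Fluor 488 secondary; nuclei counterstained with DAPI in antifade medium; fluorescence imaging.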

[14] = biological target: TLR4-MyD88 (Mus musculus) (UniProt Q9QUK6+P22366); assay: Inhibition of TLR4-MyD88 interaction in mouse RAW264.7 cells at 30 uM preincubated for 2 hrs followed by LPS stimulation for 24 hrs by co-immunoprecipitation analysis; assay type: cell-based; details: time 26.0 hrs
How it was run: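 RAW264.7 cells treated with compound at 30 μM for 2 h, then LPS (500 ng/mL) for 24 h. Lysates immunoprecipitated with MyD88- or TLR4-specific antibodies on protein A/G agarose beads; immunocomplexes probed by Western blot for TLR4 or MyD88.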

Mus musculus [15] = species: Mus musculus; assay: Antiinflammatory activity in DNCB-stimulated atopic dermatitis BALB/c mouse model assessed as reduction in ear swelling at 0.5 % pretreated for 30 mins followed by DNCB re-treatment measured after 3 hrs; assay type: functional, organism-based; details: time 3.5 hrs
How it was run: (§5)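 DNCB-induced atopic dermatitis model in mouse ears, lesions peaking day 7 after sensitization; test agent applied at 0.5%. Ear thickness measured daily with a digimatic micrometer; ear lesions photographed. Ear specimens H&E-stained and examined microscopically for epidermal and dermal thickness and inflammatory cell infiltration. Mean ± SEM.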

Mus musculus [16] = species: Mus musculus; assay: Antiinflammatory activity in DNCB-stimulated atopic dermatitis BALB/c mouse model assessed as reduction in skin lesion at 0.5 % pretreated for 30 mins followed by DNCB re-treatment measured after 3 hrs; assay type: functional, organism-based; details: time 3.5 hrs; how it was run: as §5
Mus musculus [17] = species: Mus musculus; assay: Antiinflammatory activity in DNCB-stimulated atopic dermatitis BALB/c mouse model assessed as reduction in epidermal thickness of ear at 0.5 % pretreated for 30 mins followed by DNCB re-treatment measured after 3 hrs by H and E staining based microscopic analysis; assay type: functional, organism-based; details: time 3.5 hrs; how it was run: as §5
Mus musculus [18] = species: Mus musculus; assay: Antiinflammatory activity in DNCB-stimulated atopic dermatitis BALB/c mouse model assessed as reduction in dermal thickness of ear at 0.5 % pretreated for 30 mins followed by DNCB re-treatment measured after 3 hrs by H and E staining based microscopic analysis; assay type: functional, organism-based; details: time 3.5 hrs; how it was run: as §5
Mus musculus [19] = species: Mus musculus; assay: Antiinflammatory activity in DNCB-stimulated atopic dermatitis BALB/c mouse model assessed as reduction in infiltration of inflammatory cells of ear at 0.5 % pretreated for 30 mins followed by DNCB re-treatment measured after 3 hrs by H and E staining based microscopic analysis; assay type: functional, organism-based; details: time 3.5 hrs; how it was run: as §5

TLR4-MyD88 (Mus musculus), sequence (P22366 whole entry, looked up): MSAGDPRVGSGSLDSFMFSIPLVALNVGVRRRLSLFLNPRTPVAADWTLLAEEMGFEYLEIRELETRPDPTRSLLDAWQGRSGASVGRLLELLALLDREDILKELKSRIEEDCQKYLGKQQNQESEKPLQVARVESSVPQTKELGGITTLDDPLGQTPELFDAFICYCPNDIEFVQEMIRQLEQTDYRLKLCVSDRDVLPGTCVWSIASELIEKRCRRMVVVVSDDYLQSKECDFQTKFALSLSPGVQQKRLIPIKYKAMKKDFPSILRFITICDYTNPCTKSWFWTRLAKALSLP
TLR4-MyD88 (Mus musculus), sequence (Q9QUK6 whole entry, looked up): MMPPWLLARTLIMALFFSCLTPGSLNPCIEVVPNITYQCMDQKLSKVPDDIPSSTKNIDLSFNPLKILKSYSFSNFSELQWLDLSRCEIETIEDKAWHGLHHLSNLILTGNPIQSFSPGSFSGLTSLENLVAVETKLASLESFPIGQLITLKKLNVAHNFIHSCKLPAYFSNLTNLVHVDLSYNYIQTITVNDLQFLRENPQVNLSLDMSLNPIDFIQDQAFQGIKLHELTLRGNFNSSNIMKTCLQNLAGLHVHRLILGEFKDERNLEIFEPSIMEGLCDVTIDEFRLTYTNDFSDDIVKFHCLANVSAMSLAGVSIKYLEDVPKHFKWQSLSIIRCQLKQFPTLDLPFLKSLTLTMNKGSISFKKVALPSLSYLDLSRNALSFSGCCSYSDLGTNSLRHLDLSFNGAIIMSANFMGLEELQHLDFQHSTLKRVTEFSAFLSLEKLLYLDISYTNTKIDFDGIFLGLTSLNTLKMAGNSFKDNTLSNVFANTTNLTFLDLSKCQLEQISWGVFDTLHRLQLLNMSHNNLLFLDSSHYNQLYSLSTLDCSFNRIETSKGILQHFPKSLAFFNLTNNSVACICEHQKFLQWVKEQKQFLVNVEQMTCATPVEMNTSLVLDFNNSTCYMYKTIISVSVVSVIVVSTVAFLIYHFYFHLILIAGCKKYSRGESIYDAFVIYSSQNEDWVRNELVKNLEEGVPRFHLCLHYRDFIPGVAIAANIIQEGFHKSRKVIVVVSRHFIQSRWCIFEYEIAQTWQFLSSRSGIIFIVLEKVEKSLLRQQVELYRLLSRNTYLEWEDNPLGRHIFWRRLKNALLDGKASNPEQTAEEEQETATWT

SMILES	inhibition at 20 µM (RAW264.7 [1]) [%]	inhibition at 10 µM (RAW264.7 [2]) [%]	further results
Cc1ccc(/C=C/Cn2cnc3c(Cl)ncnc32)cc1	12.1	13.5	
Cc1ccc(/C=C/Cn2cnc3c(N)ncnc32)cc1	-7.73	0.48	inhibition (RAW264.7 [3]): inactive; inhibition (RAW264.7 [4]): inactive
Nc1nc(Cl)nc2c1ncn2C/C=C/c1ccc(F)cc1	24.1	13.9	
ONc1nc(Cl)nc2c1ncn2C/C=C/c1ccccc1	51.2	57.4	
Fc1ccc(C2CC2Cn2cnc3c(Cl)nc(Cl)nc32)cc1 (stereo not given)	17.1	4.11	
CNc1nc(Cl)nc2c1ncn2CC1CC1c1ccc(F)cc1 (stereo not given)	11.9	11.2	
Nc1nc(Cl)nc2c1ncn2C/C=C/c1ccccc1	2.46	-5.27	inhibition (RAW264.7 [3]): inactive; inhibition (RAW264.7 [4]): inactive
CNc1nc(Cl)nc2c1ncn2C/C=C/c1ccccc1	34.7	26.8	
CNc1ncnc2c1ncn2C/C=C/c1ccccc1	33.4	19.3	
CNc1nc(Cl)nc2c1ncn2C/C=C/c1ccc(C)cc1	34.6	28.4	
Clc1nc(Cl)c2ncn(C/C=C/c3ccccc3)c2n1	34.7	22.2	
CNc1ncnc2c1ncn2C/C=C/c1ccc(C)cc1	-15.7	-7	inhibition (RAW264.7 [3]): inactive; inhibition (RAW264.7 [4]): inactive
Fc1ccc(/C=C/Cn2cnc3c(Cl)nc(Cl)nc32)cc1	40.5	29.3	
Cc1ccc(/C=C/Cn2cnc3c(Cl)nc(F)nc32)cc1	60.5	31.1	
Cc1ccc(/C=C/Cn2cnc3c(F)nc(F)nc32)cc1	12.1	5.88	
Fc1ccc(/C=C/Cn2cnc3c(Cl)ncnc32)cc1	30.2	11.6	
CNc1nc(Cl)nc2c1ncn2C/C=C/c1ccc(F)cc1	36.5	28.2	
Cc1ccc(/C=C/Cn2cnc3c(Cl)nc(Cl)nc32)cc1	60.4	31.9	pIC50 (RAW264.7 [3]): 5.19; Activity (RAW264.7 [5]): Non-Toxic; Activity (HEK-293T [6]): Non-Toxic; inhibition (RAW264.7 [7]): Active; inhibition (RAW264.7 [8]): Active; inhibition (RAW264.7 [9]): Active; Activity (RAW264.7 [10]): Active; Activity (RAW264.7 [11]): Active; inhibition (HEK-293T [12]): Active; inhibition (RAW264.7 [13]): Active; inhibition [14]: Active; Activity (Mus musculus [15]): Active; Activity (Mus musculus [16]): Active; Activity (Mus musculus [17]): Active; Activity (Mus musculus [18]): Active; Activity (Mus musculus [19]): Active
ONc1nc(Cl)nc2c1ncn2C/C=C/c1ccc(F)cc1	17.6	4.59	
Oc1ccc(/C=C/c2cc(O)cc(O)c2)cc1 [RESVERATROL]	38.6	26.6	pIC50 (RAW264.7 [3]): 4.58; Activity (RAW264.7 [5]): Non-Toxic; Activity (HEK-293T [6]): Non-Toxic
Nc1ncnc2c1ncn2C/C=C/c1ccc(F)cc1	-19.3	-17.1	inhibition (RAW264.7 [3]): inactive; inhibition (RAW264.7 [4]): inactive
Clc1ncnc2c1ncn2C/C=C/c1ccccc1	14.8	15.1	
CNc1ncnc2c1ncn2C/C=C/c1ccc(F)cc1	2.9	0.97	
Cc1ccc(/C=C/Cn2cnc3c(NO)nc(Cl)nc32)cc1	40.9	36.8	
Nc1ncnc2c1ncn2C/C=C/c1ccccc1	-13.3	-3.38	inhibition (RAW264.7 [3]): inactive; inhibition (RAW264.7 [4]): inactive
Nc1nc(Cl)nc2c1ncn2CC1CC1c1ccc(F)cc1 (stereo not given)	1.56	-6.22	inhibition (RAW264.7 [3]): inactive; inhibition (RAW264.7 [4]): inactive
Cc1ccc(/C=C/Cn2cnc3c(N)nc(Cl)nc32)cc1	11.2	11.9	
